# Measurements published in ChEMBL document CHEMBL1126217, “Side-chain derivatives of biologically active nucleosides. 1. Side-chain analogs of 3'-azido-3'-deoxythymidine (AZT)” (J Med Chem, 1992).
# The source made the active and inactive calls. The calls are words filed in the database; no cut-off is given here.
# Legend:
# Vaccinia virus [1] = experiment: Inhibitory activity against Vaccinia virus(VV)at a concentration 400 ug/mL; not effective; type: functional, organism-based; settings: Orthopoxvirus vaccinia
# [2] = Inhibitory activity against herpes simplex virus type-1 (HSV-1) at a concentration 400 ug/mL; not effective; type: functional, organism-based; settings: Human alphaherpesvirus 1
# [3] = system: Human immunodeficiency virus; experiment: Compound was evaluated for the cytotoxic concentration against HIV; type: functional; settings: Human immunodeficiency virus 1
# Method in brief: (§1)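 Infected cells mixed with serial compound dilutions (tested up to 200 μg/mL) and incubated 5 days at 37 °C. Viable cells counted microscopically in a hematocytometer by trypan blue exclusion to give 50% effective and cytotoxic concentrations.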
# Human alphaherpesvirus 2 [4] = experiment: Inhibitory activity against herpes simplex virus type-2 (HSV-2) at a concentration 400 ug/mL; not effective; type: functional, organism-based
# Vaccinia virus [5] = experiment: Inhibitory activity against Vaccinia virus(VV) at a concentration 400 ug/mL; not effective; type: functional, organism-based; settings: Orthopoxvirus vaccinia
# Vaccinia virus [6] = experiment: Inhibitory activity towards Vaccinia virus(VV); type: functional; settings: Orthopoxvirus vaccinia
# Human alphaherpesvirus 2 [7] = experiment: Inhibitory activity towards herpes simplex virus type-2 (HSV-2)
# [8] = system: Vesicular stomatitis virus; experiment: Inhibitory activity towards Vesicular stomatitis virus(VSV); type: functional
# Human alphaherpesvirus 1 = experiment: Inhibitory activity towards herpes simplex virus type-1 (HSV-1)
# MT4 = experiment: Inhibitory activity toward HIV replication in MT-4 cells; type: functional, cell-based; settings: Homo sapiens; method in brief: as §1
Structure (SMILES),CC50 (Vaccinia virus [1]),HSV-1 inhibitory activity [2],CC50 [3] [µg/mL],CC50 (Human alphaherpesvirus 2 [4]),CC50 (Vaccinia virus [5]),CC50 (Vaccinia virus [6]) [µg/mL],CC50 (Human alphaherpesvirus 2 [7]) [µg/mL],CC50 [8] [µg/mL],CC50 (Human alphaherpesvirus 1) [µg/mL],EC50 (MT4) [µg/mL]
Cc1cn(C2CC(N=[N+]=[N-])C([C@H](C)O)O2)c(=O)[nH]c1=O (some centres not stated),inactive,inactive,> 200,inactive,–,–,–,–,–,–
Cc1cn(C2CC(N=[N+]=[N-])C([C@H](O)CO)O2)c(=O)[nH]c1=O (some centres not stated),inactive,inactive,> 200,inactive,–,–,–,–,–,–
Cc1cn(C2CC(N=[N+]=[N-])C(CCO)O2)c(=O)[nH]c1=O (configuration not stated),–,inactive,200,inactive,inactive,–,–,–,–,–
Cc1cn(C2CC(N=[N+]=[N-])C([C@@H](C)O)O2)c(=O)[nH]c1=O (some centres not stated),–,–,> 200,–,–,300,300,> 400,150,–
Cc1cn([C@H]2C[C@H](N=[N+]=[N-])[C@@H](CO)O2)c(=O)[nH]c1=O [ZIDOVUDINE],–,–,–,–,–,–,–,–,–,0.002
Cc1cn(C2CC(N=[N+]=[N-])C([C@@H](O)CO)O2)c(=O)[nH]c1=O (some centres not stated),inactive,inactive,17.7,inactive,–,–,–,–,–,–
